NPY Y1 blocker: NPY-Y1 (human) receptor antagonism; P25929; HEK293-CNG Y1 cells, membrane potential fluorescence; NPY at EC95, then isoproterenol; inhibition, % at 3.6 µM; 200,000 compounds, 1% hits; AID 1040;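 active = inhibition above the campaign mean inhibition of all tested compounds plus 3 SD, cut at about 20% in these data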;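 note: 0% = DMSO wells given NPY plus isoproterenol and 100% = isoproterenol alone without NPY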
Target sequence (P25929 whole entry, looked up): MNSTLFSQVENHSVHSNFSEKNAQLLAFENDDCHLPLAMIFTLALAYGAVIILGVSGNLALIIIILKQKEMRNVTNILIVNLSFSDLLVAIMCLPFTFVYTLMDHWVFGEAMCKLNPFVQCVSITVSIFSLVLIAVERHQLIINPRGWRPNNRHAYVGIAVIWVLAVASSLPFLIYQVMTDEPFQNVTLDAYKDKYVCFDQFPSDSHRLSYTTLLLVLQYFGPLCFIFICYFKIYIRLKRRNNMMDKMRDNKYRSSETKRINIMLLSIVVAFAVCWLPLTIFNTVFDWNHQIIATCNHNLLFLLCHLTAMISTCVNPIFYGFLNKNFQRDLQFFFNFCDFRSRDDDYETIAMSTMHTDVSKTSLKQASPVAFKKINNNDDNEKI
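Test system: HEK293 cells co-expressing NPY Y1 receptor and cyclic-nucleotide gated channel; Also added: NPY (25 nM), isoproterenol (1 µM), Ro 20-1724 (25 µM); Compound dosing: one concentration, 3.6 µM, in 0.4% DMSO; Timing: dye 3 h, compound 60 min room temperature, stimulation 45 min; Technique: Membrane-potential fluorescent dye readout.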
NPY-Y1 PAM-ag: human NPY-Y1 potentiation or agonism, primary screen. NPY-Y1 expressing cells, potentiator/agonist activation. AID 1304. activation, % at 3.6 µM. P25929. 220,000 compounds, 0.37% hits; in the data active = activation above about 33%, passing the limit was not always enough;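 note: cells stimulated with NPY at EC10 then isoproterenol at EC100; 0% = low agonist plus stimulus and 100% = saturating agonist plus stimulus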
KCC2 mod: KCC2 (human) Cl- transport modulation | Q9H2X9 | KCC2 cells, thallium flux FluoZin-2 fluorescence | B-score of Tl+ flux slope (higher = more flux/activation; lower = inhibition) at 10 µM | 190,000 compounds, 2.2% hits;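 active = thallium flux slope and its plate-corrected score both differing from the plate sample mean at a set confidence after two filtering rounds, in either direction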;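 note: slope of fluorescence scaled to starting intensity during 10 to 20 s after thallium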
NPY2 pot ag: human NPY-Y2 potentiation or agonism, primary screen; P49146; cells expressing NPY-Y2, potentiator/agonist read-out; activation, % at 3.6 µM; 220,000 compounds, 0.45% hits; in the data active = activation above about 27%;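 note: cells stimulated with NPY near EC25 plus isoproterenol at EC100; 0% = vehicle plus submaximal agonist and 100% = vehicle plus saturating agonist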
Target sequence (P49146 whole entry, looked up): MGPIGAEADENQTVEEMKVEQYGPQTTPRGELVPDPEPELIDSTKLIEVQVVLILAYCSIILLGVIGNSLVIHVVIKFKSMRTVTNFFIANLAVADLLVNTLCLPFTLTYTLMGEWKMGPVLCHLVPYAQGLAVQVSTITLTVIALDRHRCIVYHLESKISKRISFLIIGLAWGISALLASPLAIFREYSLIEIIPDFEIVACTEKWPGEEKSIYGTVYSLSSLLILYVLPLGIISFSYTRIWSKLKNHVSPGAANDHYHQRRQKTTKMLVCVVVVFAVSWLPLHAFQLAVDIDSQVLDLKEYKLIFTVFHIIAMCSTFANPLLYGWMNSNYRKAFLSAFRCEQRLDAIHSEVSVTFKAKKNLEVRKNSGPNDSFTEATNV
NPY Y2 blocker: antagonists of human neuropeptide Y receptor Y2. P49146. NPY-Y2 expressing cells, antagonist mode. inhibition, % at 2.7 µM. 140,000 compounds, 0.99% hits. AID 793; in the data active = inhibition above about 17%;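 note: 0% = vehicle with agonist challenge and 100% = reference antagonist with challenge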
Furin inhibitor: human furin inhibition | P09958 | purified furin, fluorogenic substrate cleavage | inhibition, % at 20 µM or 30 µM | 220,000 compounds, 0.061% hits; in the data active = inhibition above about 25%
KCC2 secondary: confirmation of human KCC2 transport modulators; shares compounds with KCC2 mod; HEK293-KCC2, thallium flux, FluoZin2 fluorescence; hits give high values; normalised thallium flux (F/F0 slope) at 10 µM; 3,700 compounds, 15% hits;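 active = thallium flux slope above the same plate's solvent-only control mean plus 3 SD; inconclusive = the two replicate wells disagree; inactive = no significant difference from solvent-only control wells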
KCC2 bumet counter: thallium flux despite bumetanide block in KCC2 cells, secondary assay 3; shares compounds with KCC2 mod; HEK293-KCC2 + bumetanide/ouabain, thallium flux FluoZin2; hits give high values; normalized thallium flux at 10 µM; 3,700 compounds, 49% hits;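 active = thallium entry rate above the same plate's blocked-transporter control wells by more than 3 SD; inconclusive = the two repeat wells disagree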;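 note: raw slope of fluorescence over initial fluorescence between 10 and 20 s after thallium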
KCC2 sec2: confirmation of human KCC2 transport modulators; shares compounds with KCC2 mod; HEK293-KCC2, thallium flux FluoZin2 fluorescence; actives lie on both sides; F/F0 rise rate, 10–20 s post-thallium; normalized thallium flux at 10 µM; 3,700 compounds, 23% hits; AID 1715;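 active = thallium flux slope more than 3 SD above or below the plate's solvent-only control mean, mostly below; inconclusive = the two repeat wells disagreed; inactive = no significant shift from solvent-only controls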;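 note: raw slope with 0.1% DMSO as baseline and bumetanide as block control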
HEK293 Tl flux: acts in parental HEK cells, KCC2 counter-screen | shares compounds with KCC2 mod | HEK293 parental cells, thallium flux FluoZin2, ouabain; baseline-ratio fluorescence slope, 10–20 s after thallium | thallium flux rate (normalised fluorescence) at 10 µM | 3,700 compounds, 46% hits | AID 1716;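 active = thallium flux rate significantly above the same plate's solvent-only control wells, beyond their mean plus 3 SD; inconclusive = the two replicate wells gave conflicting results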
KCC2 ouabain: KCC2 (human) modulation, ouabain retest | shares compounds with KCC2 mod | HEK293-KCC2, thallium flux FluoZin2 fluorescence; bidirectional: low = inhibitor, high = activator | raw Tl+ flux slope (below DMSO = inhibition, above = activation) at 10 µM | 3,700 compounds, 48% hits | AID 1717;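 active = thallium flux slope beyond 3 SD from same-plate DMSO control mean in most replicates, usually higher, sometimes lower; inconclusive = repeat tests gave conflicting results; inactive = no significant difference from controls in most replicates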;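 note: slope of initial-normalized fluorescence between seconds 10 and 20 after thallium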
HEK293 Tl flux2: parental HEK flux effect, counter-screen 2; shares compounds with KCC2 mod; HEK293 parental, thallium flux FluoZin-2 fluorescence slope; thallium flux slope at 10 µM; 3,700 compounds, 33% hits; AID 1718;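 active = thallium flux slope above the same plate's solvent-control mean plus 3 SD in both duplicate wells; inconclusive = duplicate wells that disagreed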;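 note: run without ouabain in cells lacking the KCC2 cotransporter; slope of fluorescence scaled to its starting value between 10 and 20 s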
Numbers without * were called inactive. Only some compounds are listed: those with a hit (about 3.7% of all), similar ones and a draw of the others.

`COc1ccc(CN(C(=O)c2ccc(-c3ccccc3)[nH]2)C(C(=O)NCC2CCCO2)c2ccc(C)o2)cc1` (stereo unspecified) gave NPY Y1 blocker -6, NPY-Y1 PAM-ag 10, NPY2 pot ag 15, NPY Y2 blocker -3, Furin inhibitor -19, KCC2 secondary 0.006, KCC2 bumet counter 0.0052, KCC2 sec2 0.025*, HEK293 Tl flux 0.0075, KCC2 ouabain inconclusive and HEK293 Tl flux2 0.0099.
`O=C(CSc1nnc(-c2ccc3c(c2)OCO3)o1)Nc1ncc(Cl)cc1Cl` gave NPY Y1 blocker 9, NPY-Y1 PAM-ag -6, KCC2 mod 0.23, NPY2 pot ag 2, NPY Y2 blocker 13 and Furin inhibitor -23.
CCOc1ccc(N(CC(=O)Nc2c(C)n(C)n(-c3ccccc3)c2=O)S(=O)(=O)c2ccccc2)cc1 was read as NPY Y1 blocker -2, NPY-Y1 PAM-ag 7, KCC2 mod -2.8*, NPY2 pot ag 2, Furin inhibitor -23, KCC2 secondary 0.0093, KCC2 bumet counter 0.0068, KCC2 sec2 0.031, HEK293 Tl flux 0.0082, KCC2 ouabain 0.018 and HEK293 Tl flux2 0.011.
Screening CC(C)Cn1c(-c2ccc(Br)o2)n[nH]c1=S returned NPY Y1 blocker 7, NPY-Y1 PAM-ag -17, KCC2 mod 12*, NPY2 pot ag -4, NPY Y2 blocker 10, Furin inhibitor -12, KCC2 secondary 0.018*, KCC2 bumet counter 0.04*, KCC2 sec2 0.034, HEK293 Tl flux 0.019*, KCC2 ouabain 0.032* and HEK293 Tl flux2 0.012*.
O/N=C\c1cccn1-c1ccc(Br)cc1 was read as NPY Y1 blocker 6, NPY-Y1 PAM-ag -11, NPY2 pot ag -1, NPY Y2 blocker 3, Furin inhibitor -19, KCC2 secondary 0.0083, KCC2 bumet counter 0.006, KCC2 sec2 0.03, HEK293 Tl flux 0.0059, KCC2 ouabain 0.019 and HEK293 Tl flux2 0.0097.
Screening O=C(Oc1ccc2ccccc2c1Cl)N1CCCC1 returned NPY Y1 blocker -6, NPY-Y1 PAM-ag 0, NPY2 pot ag 11, NPY Y2 blocker 6, Furin inhibitor -15, KCC2 secondary 0.0062, KCC2 bumet counter 0.0053, KCC2 sec2 0.029, HEK293 Tl flux 0.0063, KCC2 ouabain 0.015* and HEK293 Tl flux2 0.0094.
`C=CCn1c(-c2csc3c2CCC(C)C3)n[nH]c1=S` (stereo unspecified) gave NPY Y1 blocker 0, NPY-Y1 PAM-ag 2, KCC2 mod 4.7, NPY2 pot ag 3, NPY Y2 blocker 6 and Furin inhibitor -18.
c1ccc(C2Oc3ccccc3C3CC(c4cccs4)=NN32)cc1 (stereo unspecified) was read as NPY Y1 blocker 6, NPY-Y1 PAM-ag -3, KCC2 mod 9.3*, NPY2 pot ag 6, NPY Y2 blocker 3, Furin inhibitor -12, KCC2 secondary 0.01, KCC2 bumet counter 0.046*, KCC2 sec2 0.037, HEK293 Tl flux 0.06*, KCC2 ouabain 0.055* and HEK293 Tl flux2 0.02*.
CC1Cc2ccccc2N1C(=O)CSc1nnc(CNc2ccccc2)o1 (stereo unspecified) was read as NPY Y1 blocker -5, NPY-Y1 PAM-ag -3, NPY2 pot ag 3, NPY Y2 blocker 4, Furin inhibitor -16, KCC2 secondary 0.0069, KCC2 bumet counter 0.0046, KCC2 sec2 0.023*, HEK293 Tl flux 0.0077, KCC2 ouabain 0.013* and HEK293 Tl flux2 0.01.
For COC(=O)CC1C(=O)NCCN1C(=O)CSc1nc2ccccc2c(=O)n1CC(C)C (stereo unspecified) the results were NPY Y1 blocker 2, NPY-Y1 PAM-ag 2, KCC2 mod 22*, NPY2 pot ag 4, Furin inhibitor -23, KCC2 secondary 0.0067, KCC2 bumet counter 0.035*, KCC2 sec2 0.04*, HEK293 Tl flux 0.032*, KCC2 ouabain 0.038* and HEK293 Tl flux2 0.026*.
For OCCN1CCN(c2nc(NCc3ccco3)c3ccccc3n2)CC1 the results were NPY Y1 blocker 12, NPY-Y1 PAM-ag -40, KCC2 mod 1.8, NPY2 pot ag -19, NPY Y2 blocker 7 and Furin inhibitor -14.
Cc1nonc1C(=O)N/N=C/c1ccccc1 was read as NPY Y1 blocker 5, NPY-Y1 PAM-ag -5, KCC2 mod 0.43, NPY2 pot ag 13 and Furin inhibitor -15.
Cc1ccc(C)c(NC(=O)CSc2nnc([C@@H](N)Cc3ccccc3)o2)c1 was read as NPY Y1 blocker -2, NPY-Y1 PAM-ag 19, KCC2 mod -4.3*, NPY2 pot ag -5, NPY Y2 blocker -1, Furin inhibitor -20, KCC2 secondary 0.0089, KCC2 bumet counter 0.0067, KCC2 sec2 inconclusive, HEK293 Tl flux 0.0068, KCC2 ouabain 0.014* and HEK293 Tl flux2 inconclusive.
Screening FC(F)(F)c1ccc(Cl)c(-n2c(-c3cc(C4CC4)[nH]n3)n[nH]c2=S)c1 returned NPY-Y1 PAM-ag 9, KCC2 mod 4.1*, NPY2 pot ag 7, Furin inhibitor -7, KCC2 secondary 0.011, KCC2 bumet counter 0.016*, KCC2 sec2 0.035, HEK293 Tl flux inconclusive, KCC2 ouabain inconclusive and HEK293 Tl flux2 0.012.
`CCN1/C(=C2\C(=O)N(C)C(=S)N2C)C=Cc2cc(C)ccc21` gave NPY Y1 blocker 1, NPY-Y1 PAM-ag -14, KCC2 mod 0.4, NPY2 pot ag 12, NPY Y2 blocker 3 and Furin inhibitor -8.
Cc1cc(C)nc(Sc2nc(C)nc3c2oc2ccccc23)n1 was read as NPY Y1 blocker 9, NPY-Y1 PAM-ag 6, NPY2 pot ag -8, NPY Y2 blocker 2, Furin inhibitor -18, KCC2 secondary 0.018, KCC2 bumet counter 0.0044, KCC2 sec2 0.027, HEK293 Tl flux 0.0074, KCC2 ouabain 0.016 and HEK293 Tl flux2 0.01.
For Cn1c(CSc2nc3ccccc3s2)n[nH]c1=S the results were NPY Y1 blocker 12, NPY-Y1 PAM-ag -31, NPY2 pot ag -21, NPY Y2 blocker 7, Furin inhibitor -33, KCC2 secondary inconclusive, KCC2 bumet counter 0.0059, KCC2 sec2 inconclusive, HEK293 Tl flux 0.0071, KCC2 ouabain 0.011* and HEK293 Tl flux2 inconclusive.
